Assay results published in ChEMBL document CHEMBL3872268, “3-Amino-thieno[2,3-b]pyridines as microtubule-destabilising agents: Molecular modelling and biological evaluation in the sea urchin embryo and human cancer cells” (Bioorg Med Chem, 2017).
Activity calls are given as the source filed them.

What was measured:
Paracentrotus lividus [1] = experiment: Induction of microtubule destabilization activity in sea urchin free-swimming blastulae assessed as embryo spinning measured after 0.25 to 20 hrs; details: Blastula
Summary of the method: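 Free-swimming blastulae just after hatching (8–10 h post-fertilisation) were cultured in filtered seawater at room temperature. They were treated with 2-fold decreasing concentrations (DMSO stock diluted 10-fold in EtOH; final DMSO ≤0.05%, EtOH ≤1%). Spinning and lack of forward movement were observed by light microscopy after 15 min to 20 h. The value is the effective threshold concentration, from duplicate measurements.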

Paracentrotus lividus [2] = experiment: Induction of microtubule destabilization in sea urchin embryo assessed as cleavage alteration exposed 8 to 20 mins after fertilization and 45 to 55 mins before first mitotic cycle completion measured 2.5 to 5.5 hrs after fertilization
Summary of the method: (§1)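 Gametes were obtained by intracoelomic injection of 0.5 M KCl, and eggs were fertilised in filtered seawater. Embryos were cultured at room temperature with paddle agitation (60 rpm), as a monolayer at up to 2000 embryos/mL. Eggs were exposed 8–20 min post-fertilisation to 2-fold decreasing concentrations (10 mM DMSO stock diluted 10-fold in EtOH). Cleavage was scored microscopically at 2.5–5.5 h. The read-out was the threshold concentration, in duplicate.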

Paracentrotus lividus [3] = experiment: Induction of microtubule destabilization in sea urchin embryo assessed as cleavage arrest exposed for 8 to 20 mins after fertilization and 45 to 55 mins before first mitotic cycle completion measured 2.5 to 5.5 hrs after fertilization; summary of the method: as §1
Paracentrotus lividus [4] = experiment: Induction of microtubule destabilization in sea urchin embryo assessed as developmental retardation at later stages of development
Paracentrotus lividus [5] = experiment: Induction of microtubule destabilization in sea urchin embryo assessed as alteration at later stages of development
[6] = Growth inhibition of human NCI60 cells at 10 uM incubated for 48 hrs by sulforhodamine B assay relative to control; format: functional; details: NCI60, 48 h, read-out: GI
Summary of the method: (§2)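 NCI Developmental Therapeutics Program panel of sixty human tumour cell lines. Compounds were screened first at a single 10 μM dose (percent growth inhibition), and dose-response curves were run for active ligands. GI50 is the concentration giving 50% growth inhibition, reported as the mean across the 60 lines.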

[7] = Growth inhibition of human NCI60 cells incubated for 48 hrs by sulforhodamine B assay; format: functional; details: NCI60, 48 h; summary of the method: as §2
[8] = Toxicity in sea urchin embryo assessed as induction of embryo disintegration at early pluteus stage; details: paracentrotus lividus
[9] = Toxicity in sea urchin embryo assessed as induction of embryo death at early pluteus stage; details: paracentrotus lividus
Paracentrotus lividus [10] = experiment: Induction of microtubule destabilization in sea urchin embryo assessed as formation of tuberculate eggs for 8 to 20 mins after fertilization and 45 to 55 mins before first mitotic cycle completion measured 2.5 to 5.5 hrs after fertilization
Summary of the method: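 Sea urchin gametes were obtained by intracoelomic 0.5 M KCl injection, and embryos were cultured in filtered seawater at room temperature at up to 2000 embryos/mL. Fertilised eggs were exposed to 2-fold decreasing concentrations from 10 mM DMSO stocks diluted 10-fold in 96% EtOH. Final DMSO was kept ≤0.05% and EtOH ≤1%. Microscopic scoring gave the EC, the threshold causing 100% cleavage alteration, in duplicate.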

## N#Cc1cc2c(N)c(C(=O)c3ccc(F)cc3)sc2nc1N
Paracentrotus lividus [1]
  EC: > 4 µM
Paracentrotus lividus [2]
  EC: 4 µM
Paracentrotus lividus [3]
  EC: > 4 µM

## Nc1c(C(=O)c2ccc3c(c2)OCO3)sc2nc(-c3ccncc3)ccc12
Paracentrotus lividus [1]
  EC: > 4 µM
Paracentrotus lividus [2]
  EC: > 4 µM
Paracentrotus lividus [3]
  EC: > 4 µM
Paracentrotus lividus [4]
  Activity: Active
Paracentrotus lividus [5]
  Activity: Active

## COc1ccc(C(=O)c2sc3nc(-c4cccs4)ccc3c2N)cc1OC
Paracentrotus lividus [1]
  EC: > 4 µM
Paracentrotus lividus [2]
  EC: 4 µM
Paracentrotus lividus [3]
  EC: > 4 µM
[6]
  inhibition of growth at 10 µM: 52.6%
[7]
  GI50: 6.31 µM
[8]
  Activity: Toxic
[9]
  Activity: Toxic

## COc1ccc(C(=O)c2sc3nc(-c4cccs4)ccc3c2N)cc1
Paracentrotus lividus [1]
  EC: > 4 µM
Paracentrotus lividus [2]
  EC: > 4 µM
Paracentrotus lividus [3]
  EC: > 4 µM
[8]
  Activity: Toxic
[9]
  Activity: Toxic

## COc1ccc(C(=O)c2sc3nc(N)c(C#N)cc3c2N)cc1OC
Paracentrotus lividus [1]
  EC: > 4 µM
Paracentrotus lividus [2]
  EC: 4 µM
Paracentrotus lividus [3]
  EC: > 4 µM
[6]
  inhibition of growth at 10 µM: 4.6%

## Nc1c(C(=O)c2ccc(F)cc2)sc2nc3c(cc12)CCCC3
Paracentrotus lividus [1]
  EC: > 4 µM
Paracentrotus lividus [2]
  EC: 0.2 µM
Paracentrotus lividus [3]
  EC: > 4 µM
[6]
  inhibition of growth at 10 µM: 26.7%

## COc1ccc(C(=O)c2sc3nc4c(cc3c2N)N2CCC4CC2)cc1OC
Paracentrotus lividus [1]
  EC: > 4 µM
Paracentrotus lividus [2]
  EC: > 4 µM
Paracentrotus lividus [3]
  EC: > 4 µM
[6]
  inhibition of growth at 10 µM: 11.7%
Paracentrotus lividus [4]
  Activity: Active
Paracentrotus lividus [5]
  Activity: Active

## COc1ccc(C(=O)c2sc3nc(-c4ccccc4OC)ccc3c2N)cc1OC
[6]
  inhibition of growth at 10 µM: 43.5%
[7]
  GI50: 7.94 µM

## COc1ccc(C(=O)c2sc3nc4c(cc3c2N)N2CCC4CC2)cc1
Paracentrotus lividus [1]
  EC: > 4 µM
Paracentrotus lividus [2]
  EC: > 4 µM
Paracentrotus lividus [3]
  EC: > 4 µM
[6]
  inhibition of growth at 10 µM: 11.5%
Paracentrotus lividus [4]
  Activity: Active
Paracentrotus lividus [5]
  Activity: Active

## Nc1c(C(=O)c2ccc(Cl)cc2)sc2nc3c(cc12)CCCC3
Paracentrotus lividus [1]
  EC: > 4 µM
Paracentrotus lividus [2]
  EC: 0.5 µM
Paracentrotus lividus [3]
  EC: > 4 µM
[6]
  inhibition of growth at 10 µM: 7.8%

## Cc1ccc(C(=O)c2sc3nc4c(cc3c2N)CCCC4)cc1
Paracentrotus lividus [1]
  EC: > 4 µM
Paracentrotus lividus [2]
  EC: 0.02 µM
Paracentrotus lividus [3]
  EC: 2 µM
[6]
  inhibition of growth at 10 µM: 16.4%
Paracentrotus lividus [10]
  Activity: Active

## Nc1c(C(=O)Nc2ccccc2)sc2nc3c(cc12)CCCCC3
Paracentrotus lividus [1]
  EC: 0.2 µM
Paracentrotus lividus [2]
  EC: 0.01 µM
Paracentrotus lividus [3]
  EC: 0.04 µM

## Nc1c(C(=O)Nc2ccccc2)sc2nc3c(cc12)CCCC3
Paracentrotus lividus [1]
  EC: 0.2 µM
Paracentrotus lividus [2]
  EC: 0.01 µM
Paracentrotus lividus [3]
  EC: 0.05 µM

## COc1ccc(C(=O)c2sc3nc4c(c(-c5ccncc5)c3c2N)CCCC4)cc1OC
Paracentrotus lividus [1]
  EC: > 4 µM
Paracentrotus lividus [2]
  EC: > 4 µM
Paracentrotus lividus [3]
  EC: > 4 µM
Paracentrotus lividus [4]
  Activity: Active
Paracentrotus lividus [5]
  Activity: Active

## Cc1cc(C)c2c(N)c(C(=O)c3ccc4c(c3)OCCO4)sc2n1
Paracentrotus lividus [1]
  EC: > 4 µM
Paracentrotus lividus [2]
  EC: 1 µM
Paracentrotus lividus [3]
  EC: > 4 µM
[6]
  inhibition of growth at 10 µM: 2%

## Nc1c(C(=O)c2ccccc2)sc2nc3c(cc12)N1CCC3CC1
Paracentrotus lividus [1]
  EC: > 4 µM
Paracentrotus lividus [2]
  EC: > 4 µM
Paracentrotus lividus [3]
  EC: > 4 µM
[6]
  inhibition of growth at 10 µM: 7.3%

## Nc1c(C(=O)c2ccc3c(c2)OCO3)sc2nc3c(c(C(F)(F)F)c12)CCCC3
Paracentrotus lividus [1]
  EC: > 4 µM
Paracentrotus lividus [2]
  EC: > 4 µM
Paracentrotus lividus [3]
  EC: > 4 µM
Paracentrotus lividus [4]
  Activity: Active
Paracentrotus lividus [5]
  Activity: Active

## COc1ccc(C(=O)c2sc3nc(-c4ccncc4)ccc3c2N)cc1OC
Paracentrotus lividus [1]
  EC: > 4 µM
Paracentrotus lividus [2]
  EC: 4 µM
Paracentrotus lividus [3]
  EC: > 4 µM
[6]
  inhibition of growth at 10 µM: 17.1%

## COc1ccccc1-c1ccc2c(N)c(C(=O)c3ccc4c(c3)OCO4)sc2n1
Paracentrotus lividus [1]
  EC: > 4 µM
Paracentrotus lividus [2]
  EC: > 4 µM
Paracentrotus lividus [3]
  EC: > 4 µM
[6]
  inhibition of growth at 10 µM: 37.4%
[7]
  GI50: 5.13 µM
Paracentrotus lividus [4]
  Activity: Active
Paracentrotus lividus [5]
  Activity: Active

## Cc1ccc(C(=O)c2sc3nc4c(cc3c2N)CCC4)cc1
Paracentrotus lividus [1]
  EC: > 4 µM
Paracentrotus lividus [2]
  EC: 0.2 µM
Paracentrotus lividus [3]
  EC: > 4 µM

## COC(=O)Nc1nc2cc(C(=O)c3cccs3)ccc2[nH]1 [NOCODAZOLE]
Paracentrotus lividus [1]
  EC: 0.1 µM
Paracentrotus lividus [2]
  EC: 0.005 µM
Paracentrotus lividus [3]
  EC: 0.001 µM
[7]
  GI50: 0.0389 µM
